{"source": "paper PMC5079537", "about": "(Cancer cell, 2016)", "key": {"MDM2 RING protein [1]": {"target": "T1, MDM2 RING protein (Homo sapiens, UniProt Q00987)", "T1 sequence (Q00987 438-479 limits assumed)": "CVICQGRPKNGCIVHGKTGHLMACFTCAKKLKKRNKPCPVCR", "assay": "Fluorescent titration binding assay", "how_it_was_run": "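Binding to GST-MDM2 RING protein measured by fluorescence titration, using the protein's intrinsic fluorescence (excitation 280 nm, emission 335 nm). Protein titrated with increasing test compound concentrations. Relative change in fluorescence intensity traced and normalised to derive binding Kd.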"}, "XIAP IRES [2]": {"target": "XIAP IRES", "assay": "Fluorescent titration binding assay", "conditions": "read-out: binding Kd to XIAP IRES", "how_it_was_run": "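Fluorescence-labelled XIAP IRES RNA (excitation 485 nm, emission 530 nm) titrated with increasing test compound concentrations. Relative change in fluorescence intensity traced and normalised to derive binding Kd.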"}, "[3]": {"tested_on": "MDM2 and XIAP expression in ALL and NB cells", "assay": "Western blot for MDM2 and XIAP expression in cancer cells", "format": "cell-based, human", "how_it_was_run": "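MDM2-overexpressing ALL lines (EU-1, EU-3) and NB lines (SH-EP1, NB-1691) were treated with test compounds for 24 hr. Time-course and dose-response runs were done in EU-1. Lysis was in Tris pH 7.6/NaCl/1% NP-40 buffer with phosphatase and protease inhibitors. Lysates were resolved by SDS-PAGE, transferred to nitrocellulose, probed for MDM2 and XIAP, and detected by chemiluminescence.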"}, "[4]": {"tested_on": "endogenous MDM2 in cancer cells", "assay": "IP-Western blot for ubiquitination of endogenous MDM2", "format": "cell-based, human", "how_it_was_run": "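EU-1 cells treated with 10 μM test compound or a control compound. Lysed in Tris pH 7.6/NaCl/NP-40 buffer with protease and phosphatase inhibitors, cleared, then immunoprecipitated with anti-MDM2 on protein G/protein A-agarose. Immunoprecipitates run on SDS-PAGE, transferred to nitrocellulose, probed with anti-ubiquitin and detected by chemiluminescence.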"}, "[5]": {"tested_on": "human normal bone marrow mononuclear (NBMM) cells", "assay": "WST cytotoxic assay on normal bone marrow cells", "format": "cell-based", "how_it_was_run": "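Normal human bone marrow mononuclear cells came from five consenting donors under IRB approval. Cells in 96-well plates got a range of test compound concentrations for 20 hr, then WST (25 μg/well) for another 4 hr. OD read at 450 nm against 620 nm reference. Mean ± SD of three independent experiments.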"}, "[6]": {"tested_on": "NBMM cells (normal human hematopoiesis)", "assay": "Clonogenic analyses for CFU-GM and BFU-E", "format": "cell-based", "conditions": "colonies after 14 days"}, "[7]": {"tested_on": "12 cancer cell lines (6 ALL and 6 NB)", "format": "cell-based", "conditions": "24 hr"}, "[8]": {"tested_on": "caspases 3, 7 and 9, PARP", "assay": "Western blot and ELISA for caspase activation and PARP cleavage", "format": "cell-based, human", "conditions": "ALL and NB cells", "how_it_was_run": "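Western blot of caspase-3 activation and PARP cleavage in cancer cells treated with test compounds at 1 or 10 μM, or a control compound at 10 μM, over a time course. Cells were lysed in 50 mM Tris pH 7.6, 150 mM NaCl, 1% NP-40 with phosphatase and protease inhibitors. Lysates were run on SDS-PAGE, transferred to nitrocellulose, probed with specific antibodies and detected by chemiluminescence.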"}, "MDM2 RING protein [9]": {"target": "T1, MDM2 RING protein", "assay": "ITC binding assay", "conditions": "read-out: binding Kd to MDM2 RING protein"}, "MDM2 in EU-1 cells": {"tested_on": "MDM2 in EU-1 cells", "assay": "CHX pulse-chase assay, MDM2 turnover", "format": "cell-based, human", "conditions": "10 μM for 4 hr, control greater than 90 min"}, "p53 in EU-1 cells [10]": {"tested_on": "p53 in EU-1 cells", "assay": "CHX pulse-chase assay, p53 turnover", "format": "cell-based, human", "conditions": "control less than 30 min"}, "p53 in EU-1 cells [11]": {"tested_on": "p53 in EU-1 cells", "assay": "Western blot for p53 expression", "format": "cell-based, human", "conditions": "1 μM MX3 or 10 μM MX69, 2 to 8 hr after treatment"}, "EU-1 cells": {"tested_on": "EU-1 cells", "assay": "Annexin-V FITC staining for apoptosis", "format": "cell-based, human", "conditions": "10 μM", "how_it_was_run": "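EU-1 cells treated with 10 μM test compound were washed in PBS and stained with FITC-annexin V and 7-AAD using a kit per the maker's protocol. Read by fluorescence microscopy (annexin V green, 7-AAD red) and by flow cytometry. For flow quantitation, cells were treated for 24 hr. Mean of three independent experiments, bars ± SD.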"}, "[12]": {"tested_on": "Hsd:ICR (CD-1) normal mice", "assay": "Maximum tolerated dose", "format": "in vivo", "conditions": "doses between 25 and 200 mg/kg i.p., 3 days/week x 2 courses"}, "[13]": {"tested_on": "EU-1 leukemia cells in SCID mice", "assay": "EU-1 leukemia xenograft in SCID mice", "format": "in vivo"}, "XIAP IRES [14]": {"tested_on": "XIAP IRES", "assay": "Dicistronic reporter assay", "format": "cell-based", "conditions": "dicistronic plasmid pRL-xi-FL"}, "MYCN IRES": {"tested_on": "MYCN IRES", "assay": "Dicistronic reporter assay, control IRES", "format": "cell-based"}, "[15]": {"tested_on": "Hsd:ICR (CD-1) normal mice", "conditions": "100 mg/kg"}}, "data": [{"molecule": "O=C1c2c(O)ccc(O)c2C(=O)c2c(NCCNCCO)ccc(NCCNCCO)c21", "note": "[MX3, mitoxantrone, reference compound]", "values": [{"measurement": "binding to MDM2 RING protein", "setting": "MDM2 RING protein [1]", "result": "neither of these leads bound"}, {"measurement": "Kd", "setting": "XIAP IRES [2]", "result": 5260, "unit": "nM"}, {"measurement": "inhibition of MDM2 and XIAP protein expression", "setting": "[3]", "result": "inhibited expression of both MDM2 and XIAP"}, {"measurement": "ubiquitination of endogenous MDM2", "setting": "[4]", "result": "induced ubiquitination"}, {"measurement": "cell survival of NBMM", "setting": "[5]; 2 μM, 24 hr", "result": "about 50%"}, {"measurement": "inhibitory effect on BFU-E", "setting": "[6]; 1 μM", "result": "severe inhibitory effects"}, {"measurement": "cytotoxic effect", "setting": "[7]", "result": "most potent cytotoxic effect"}, {"measurement": "activation of caspases 3, 7 and 9 and cleavage of PARP", "setting": "[8]", "result": "activation of these caspases and cleavage of PARP were detected"}]}, {"molecule": "Cc1ccc(NS(=O)(=O)c2ccc3c(c2)C2C=CCC2C(c2ccc(C(=O)O)cc2)N3)cc1C", "note": "(stereo not drawn) [MX69]", "values": [{"measurement": "Kd", "setting": "MDM2 RING protein [1]; read-out: binding Kd to MDM2 RING protein", "result": 2340, "unit": "nM"}, {"measurement": "Kd", "setting": "MDM2 RING protein [9]", "result": 2750, "unit": "nM"}, {"measurement": "inhibition of MDM2 and XIAP protein expression", "setting": "[3]", "result": "inhibited expression of both MDM2 and XIAP"}, {"measurement": "ubiquitination of endogenous MDM2", "setting": "[4]", "result": "induced ubiquitination"}, {"measurement": "MDM2 half-life", "setting": "MDM2 in EU-1 cells", "result": "< 30", "unit": "min"}, {"measurement": "p53 half-life", "setting": "p53 in EU-1 cells [10]", "result": "remarkably increased"}, {"measurement": "p53 protein levels", "setting": "p53 in EU-1 cells [11]", "result": "significantly increased"}, {"measurement": "Annexin-V positive cells", "setting": "EU-1 cells", "result": "over 90%"}, {"measurement": "cell survival of NBMM", "setting": "[5]; 2–8 μM for 24 hr", "result": "over 90%"}, {"measurement": "inhibitory effect on BFU-E", "setting": "[6]; 10 μM", "result": "little inhibitory effect"}, {"measurement": "inhibitory effect on CFU-GM", "setting": "[6]; 10 μM", "result": "little inhibitory effect"}, {"measurement": "tolerability, deaths by day 30", "setting": "[12]", "result": "well tolerated, with no deaths"}, {"measurement": "mice that died within 98–143 days after inoculation", "setting": "[13]; 50 mg/kg i.p.", "result": "Forty"}, {"measurement": "mice that died within 98–143 days after inoculation", "setting": "[13]; 75 mg/kg i.p.", "result": 20, "unit": "%"}, {"measurement": "adverse effects (body weight, fur pattern)", "setting": "[13]; up to 40-days post-treatment", "result": "no adverse effects"}, {"measurement": "cytotoxic effect", "setting": "[7]", "result": "significant cytotoxic effect"}, {"measurement": "XIAP IRES-mediated translation of firefly luciferase", "setting": "XIAP IRES [14]", "result": "inhibited"}, {"measurement": "activity on the MYCN IRES", "setting": "MYCN IRES", "result": "no activity"}, {"measurement": "activation of caspases 3, 7 and 9 and cleavage of PARP", "setting": "[8]", "result": "activation of these caspases and cleavage of PARP were detected"}, {"measurement": "ALT", "setting": "[15]", "result": "no significant increases"}, {"measurement": "AST", "setting": "[15]", "result": "no significant increases"}, {"measurement": "BUN", "setting": "[15]", "result": "no significant increases"}, {"measurement": "PLT", "setting": "[15]", "result": "no significant decreases"}, {"measurement": "WBC", "setting": "[15]", "result": "no significant decreases"}, {"measurement": "histopathology of heart, liver and kidney", "setting": "[15]", "result": "no evidence of toxicity"}]}]}
